Redox H2O2 prof = compounds producing H2O2 with reducing agent – biochemical, NIH compound library profiling, artefact control for MLSCN library redox annotation, primary screen; DTT-dependent redox cycling H2O2, phenol red/HRP absorbance; 100% = 100 µM peroxide control, 0% = buffer; activation, % at 10 µM; 200,000 tested, 0.03% active;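 active means activation of at least 50% relative to the plate's high and low controls in the primary single-dose screen; inactive means activation below 50%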;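 further: compound incubated with DTT at 0.8 mM final as the reducing agent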
T cruzi repl = T. cruzi replication inhibition; T. cruzi beta-gal in NIH3T3, luminescence, 90 h; inhibition, % (test concentration not listed); 300,000 tested, 1.4% active;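 active means mean inhibition across valid replicates above about 55%, limit read from the data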;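 further: signal also drops with host cell toxicity which is not excluded here; 0% = plate median of DMSO wells and 100% = zero luminescence signal; higher percent means less beta-gal luminescence so fewer parasites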
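Incubation – ≥90 h infection period, 3 h prior cell attachment · System – NIH/3T3 fibroblasts plus reporter T. cruzi · Doses – compound pinned at 50 nL/well, DMSO · Read-out basis – percent inhibition of parasite-derived β-gal signal · Signal – luminescent β-galactosidase signal after 60 min lysis · Also added – 5000 T. cruzi trypomastigotes/well · Medium – Low-serum DMEM with 2% FBS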
MPTP inh = inhibitors of mitochondrial permeability transition pore | isolated mouse mitochondria, Ca2+ swelling absorbance, 30 min | inhibition, % at 10 µM | 360,000 tested, 1.4% active | AID 602449;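 active means inhibition of 50% or more, scaled per plate between neutral and stimulator controls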;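 further: 0% = DMSO wells given calcium and 100% = 1 mM EGTA wells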
Lmaj promast = reduces viability of Leishmania major promastigotes; resazurin fluorescence viability; 200,000 tested, 9% active; inhibition, % at 10 µM; in the data active means inhibition above about 50%;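 further: promastigotes grown with compound for 44 hours at 28 °C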
Lipid droplet = modulators of hepatic lipid droplet formation | 240,000 tested, 0.4% active | inhibition, % at 6.5 µM | AML12 mouse hepatocytes, oleate lipid droplets, BODIPY imaging | AID 1656;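 active means lipid droplet intensity inhibited by at least 50%, with more than 500 cells counted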
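Material – mouse AML12 hepatocyte cell line, fixed after treatment · Compound dosing – one dose, 6.5 µM compound · Times – compound with oleate, overnight · Measured by – Image-based BODIPY and DAPI two-channel analysis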
An asterisk follows results filed as active; nt = no result given. This excerpt belongs to a sample that is enriched for hits.

SMILES | Redox H2O2 prof | T cruzi repl | MPTP inh | Lmaj promast | Lipid droplet
CCC(=O)/C=C1/Sc2ccccc2N1CC | 0 | 9 | 0 | 49 | -2
O=C(COC(=O)c1cc(-c2ccccn2)nc2ccccc12)Nc1ncc(C(F)(F)F)cc1Cl | nt | -10 | 1 | nt | 3
Cc1c(Cl)cccc1N=Cc1ccc([N+](=O)[O-])s1 | -3 | 51 | 2 | 101* | nt
CCOc1ncccc1C(=O)OCCCC(=O)c1ccc(Br)cc1 | nt | nt | 0 | nt | nt
O=C(COC(=O)c1cc(S(=O)(=O)N2CCOCC2)ccc1F)NCc1ccco1 | nt | -13 | 2 | nt | -16
COc1ccc(C(=O)NCC(=O)N2CCN(C(=O)c3ccco3)CC2)cc1[N+](=O)[O-] | nt | nt | -1 | nt | nt
CC(C)CCOC(=O)C[N+](C)(C)CCOC1CC2CCC1(C)C2(C)C (centres undefined) | -1 | 61* | 4 | 91* | 6
COc1cccc(N(C(=O)Cn2nnc(-c3ccc(C)cc3)n2)C(C(=O)NC(C)(C)C)c2c[nH]c3ccccc23)c1 (centres undefined) | 2 | 35 | 1 | 20 | nt
Cc1onc(-c2c(Cl)cccc2Cl)c1C(=O)N1CCN(c2ccccc2)CC1 | -1 | 7 | 2 | 96* | -9
CCOC(=O)c1cc2c(=O)n3ccccc3nc2n(C(C)C)c1=NC(=O)c1c(-c2ccccc2Cl)noc1C | 0 | 63* | 0 | 88* | 5
Cc1ccc(Nc2nc(N/N=C/c3c[nH]c4ccccc34)nc(N3CCOCC3)n2)cc1 | 1 | 41 | -3 | 54* | 126*
CC(=O)O[C@H]1C(=O)[C@]2(C)[C@H]([C@H](OC(=O)c3ccccc3)[C@]3(O)C[C@H](OC(=O)[C@H](O)[C@@H](NC(=O)c4ccccc4)c4ccccc4)C(C)=C1C3(C)C)[C@]1(OC(C)=O)CO[C@@H]1C[C@@H]2O | nt | 51 | 0 | nt | nt
CCc1ccc(N2CC(C(=O)Nc3ccc4c(c3)OCCO4)CC2=O)cc1 (centres undefined) | nt | 4 | -1 | nt | -2
CCN(CC)CC(O)COCCC12CC3CC(CC(C3)C1)C2 (centres undefined) | 0 | 53 | 0 | 93* | 14
COc1cc(NC(=O)c2ccc(Cl)cc2Cl)ccc1NC(=O)c1cccs1 | nt | 2 | 2 | nt | 1
COc1cccc(NC(=O)NNC(=O)CCc2ccc(O)c(O)c2)c1 | nt | -24 | -1 | nt | 11
O=C(NC(c1ccc(Cl)cc1)c1ccsc1)C1CCN(Cc2ccc(Oc3ccccc3)cc2)CC1 (centres undefined) | nt | nt | 6 | nt | nt
NC(=O)c1ccccc1NC(=O)c1ccccc1S(=O)(=O)c1ccccc1[N+](=O)[O-] | 0 | 5 | 1 | 65* | 1
C/C(=N\NC(=O)c1cc(-c2ccncc2)nc2ccccc12)c1ccc(N2CCOCC2)cc1 | -2 | 24 | 2 | 97* | -16
COc1ccccc1Nc1ncnc2c1c(C)c(C)n2CCCN(C)C | nt | 58* | 1 | nt | -19
COc1ccc(S(=O)(=O)N2Cc3ccccc3CC2C(=O)Nc2nccs2)cc1 (centres undefined) | 2 | -5 | -3 | 99* | nt
O=c1oc2ccccc2c(O)c1/C=C1\C=Nc2ccccc21 | -6 | 13 | 2 | 100* | nt
CCCCC(=NCCc1c(C)[nH]c2ccc(OC)cc12)C1=C(O)CC(c2ccccc2)CC1=O (centres undefined) | 0 | 50 | 1 | 17 | 9
CN1/C(=C\C(=O)c2cccnc2)C(C)(C)c2ccccc21 | 0 | 6 | 3 | 7 | -17
O=C(c1ccccc1)c1ccc(OCC(O)CN2CCCCC2)cc1 (centres undefined) | 1 | -7 | 2 | 89* | -2
SMILES | Redox H2O2 prof | T cruzi repl | MPTP inh | Lmaj promast | Lipid droplet
O=C(NN1C(=O)c2ccccc2NC1c1ccc([N+](=O)[O-])o1)c1ccc([N+](=O)[O-])cc1 (centres undefined) | 0 | 29 | -1 | 95* | -66
O=C(Nc1cccc(F)c1)N(Cc1ccc(Cl)cc1)CC(O)C(F)(F)F (centres undefined) | 2 | 22 | 12 | 101* | -12
Cc1cc2oc(=O)cc(CN3CCN(c4ccccc4)CC3)c2cc1Cl | nt | nt | 1 | nt | nt
COC(=O)c1cc2cc(Cl)ccc2nc1SC | nt | -3 | 0 | nt | 11
Cc1ccc2c(c1)c1c(n2C)-c2[nH]ncc2CC1 | 11 | 13 | 0 | 99* | 0
CSc1ccc(/C=C/C(=O)c2ccc(NC(=O)Cc3ccccc3)cc2)cc1 | 4 | 44 | 25 | 91* | nt
C=CCOCCN(C)C1=NS(=O)(=O)c2cc([N+](=O)[O-])ccc21 | -1 | 51 | -1 | 100* | 3
COC(=O)c1ccc2nc(-c3cccc(Cl)c3)c(Cc3cccc(F)c3)n2c1 | nt | nt | 2 | nt | nt
O=C(Nc1ccccn1)Nc1ccccc1Cl | nt | -4 | 0 | nt | -1
CN(C)C1CN(Cc2cn(Cc3cccc(C(F)(F)F)c3)nn2)S(=O)(=O)C1 (centres undefined) | nt | nt | 0 | nt | nt
C[C@H](C[C@H](O)[C@H]1OC1(C)C)C1=C2C[C@H](O)C3[C@@]4(C)CCC(=O)C(C)(C)C4CC[C@]3(C)[C@@]2(C)CC1 (some centres undefined) | nt | nt | -2 | nt | nt
COCCn1c(N)c(N(Cc2ccccc2)C(=O)c2oc3ccccc3c2C)c(=O)[nH]c1=O | 0 | 35 | 5 | 1 | -2
O=C(c1ccc([N+](=O)[O-])cc1)N1CCN(Cc2ccccc2)CC1 | -1 | 2 | 1 | 13 | 0
Cc1cccc(C)c1NC(=O)CNC(=O)CCC(=O)c1cccs1 | 0 | -21 | 3 | 18 | -4
C=CCn1c(C)cc(-c2csc(NC)n2)c1C | 0 | nt | 8 | 96* | 20
COc1ccc(CNc2ccc(Br)cc2)cc1 | 1 | 38 | 1 | 99* | -11
CCOC(=O)CNC(=O)N(CCOC)CC1CCCN(C2Cc3ccccc3C2)C1 (centres undefined) | nt | 14 | -1 | nt | 6
CC(C)OCCCn1c(SCC(=O)Nc2ccccc2C(F)(F)F)nc2nccnc2c1=O | nt | 3 | -1 | nt | 5
CCOc1ccc(C(=O)NC(=S)Nc2ccc(N3CCC(C)CC3)cc2)cc1[N+](=O)[O-] | -3 | 30 | 7 | 87* | 0
CC(C)(C)NCc1cc(Cl)ccc1OCc1ccccc1F | 0 | 11 | 1 | 23 | 14
CCOc1ncccc1C(=O)NCc1ccccc1 | 0 | 0 | nt | 54* | -1
Fc1ccc(NC(=S)Nc2cccnc2)cc1 | 0 | -17 | -2 | 9 | 8
CN(C)c1oc(-c2ccccc2Cl)nc1P(=O)(c1ccccc1)c1ccccc1 | -17 | 14 | 0 | 96* | -9
Cc1ccc(S(=O)(=O)N2CCOCC2)cc1NC(=O)COC(=O)c1ccc(OCc2c(C)noc2C)cc1 | 0 | -4 | 0 | 76* | 10
CC(=O)Nc1ccc(NC(=S)NC(=O)/C=C/c2ccc(Cl)cc2)cc1 | -1 | -106 | -1 | 5 | 20
CCOCCCNCc1ccc(Cl)cc1 | 0 | 7 | 0 | 69* | -9
CC1=C(CCN2CCN(C3CCCC3)C(CCO)C2)C(C)(C)CCC1 (centres undefined) | -1 | 30 | 0 | 83* | 14
